Source: ChEMBL document CHEMBL1149594, “Synthesis and HCV inhibitory properties of 9-deaza- and 7,9-dideaza-7-oxa-2'-C-methyladenosine” (Bioorg Med Chem, 2007)

What was measured:
Hepatitis C virus [1] = assay: Antiviral activity against HCV genotype 1b in Huh7 cells assessed as inhibition of viral RNA replication after 24 hrs by ribonuclease protection assay; type: functional, organism-based, Hepacivirus hominis; conditions: Huh-7, 24 h
Outline: (§1)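 Huh-7 (HB-1) cells carrying a subgenomic bicistronic neomycin-resistance replicon from HCV genotype 1b. Compound incubated with cells 24 h or 72 h. Intracellular replicon RNA then quantified by in situ ribonuclease protection. EC50 taken as the mean of at least two separate determinations.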

Hepatitis C virus [2] = assay: Antiviral activity against HCV genotype 1b in Huh7 cells assessed as inhibition of viral RNA replication after 72 hrs by ribonuclease protection assay; type: functional, organism-based, Hepacivirus hominis; conditions: Huh-7, 72 h; outline: as §1
[3] = Cytotoxicity against Huh7 cells after 24 hrs by MTS assay; type: cell-based, Huh-7; conditions: human
Outline: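 Nucleoside cytotoxicity in the replicon-bearing Huh-7 cells, measured by MTS assay after 24 h exposure. Result expressed as CC50.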

Row | Compound | EC50 (Hepatitis C virus [1]) | EC50 (Hepatitis C virus [2]) | CC50 at 24 h [3]
1 | C[C@@]1(O)[C@H](O)[C@@H](CO)O[C@H]1n1ccc2c(N)ncnc21 [BETA-2'-C-METHYL-7-DEAZA-ADENOSINE] | 0.3 µM | 0.11 µM | > 100 µM
2 | C[C@@]1(O)[C@H](O)[C@@H](CO)O[C@H]1c1coc2c(N)ncnc12 | 22 µM | 8.1 µM | > 100 µM

The next lines start with results.

Row | EC50 (Hepatitis C virus [1]) | EC50 (Hepatitis C virus [2]) | Compound | CC50 at 24 h [3]
3 | 7.45 µM | 1.5 µM | CC(C)[C@H](N)C(=O)O[C@@H]1[C@@H](CO)O[C@@H](n2ccc(N)nc2=O)[C@]1(C)O [VALOPICITABINE] | > 100 µM
4 | > 100 µM | 59.7 µM | C[C@@]1(O)[C@H](O)[C@@H](CO)O[C@H]1c1c[nH]c2c(N)ncnc12 | > 100 µM
5 | 0.25 µM | 0.2 µM | C[C@@]1(O)[C@H](O)[C@@H](CO)O[C@H]1n1cnc2c(N)ncnc21 | > 100 µM
